According to ChEMBL document CHEMBL5705885, “CYT387, a selective JAK1/JAK2 inhibitor: in vitro assessment of kinase selectivity and preclinical studies using cell lines and primary cells from polycythemia vera patients” (Leukemia, 2009):

What was measured:
[1] = target: Serine/threonine-protein kinase D1 (Homo sapiens, UniProt Q15139); assay: Inhibition of PRKD1 (unknown origin)
Activin receptor type-1B = Activin receptor type-1B (Homo sapiens, UniProt P36896); assay: Inhibition of ACVR1B (unknown origin)
[2] = target: Serine/threonine-protein kinase BRSK1 (Homo sapiens, UniProt Q8TDC3); assay: Inhibition of BRSK1 (unknown origin)
Ephrin type-B receptor 1 = Ephrin type-B receptor 1 (Homo sapiens, UniProt P54762); assay: Inhibition of EPHB1 (unknown origin)
[3] = target: T1, G protein-coupled receptor kinase 4 (Homo sapiens, UniProt P32298); assay: Inhibition of GRK4 (unknown origin)
[4] = target: Serine/threonine-protein kinase MARK1 (Homo sapiens, UniProt Q9P0L2); assay: Inhibition of MARK1 (unknown origin)
[5] = target: T2, Myosin light chain kinase 2, skeletal/cardiac muscle (Homo sapiens, UniProt Q9H1R3); assay: Inhibition of MYLK2 (unknown origin)
[6] = target: Serine/threonine-protein kinase Nek9 (Homo sapiens, UniProt Q8TD19); assay: Inhibition of NEK9 (unknown origin)
[7] = target: High affinity nerve growth factor receptor (Homo sapiens, UniProt P04629); assay: Inhibition of NTRK1 (unknown origin)
[8] = target: BDNF/NT-3 growth factors receptor (Homo sapiens, UniProt Q16620); assay: Inhibition of NTRK2 (unknown origin)
[9] = target: T3, Serine/threonine-protein kinase PAK 4 (Homo sapiens, UniProt O96013); assay: Inhibition of PAK4 (unknown origin)
[10] = target: Platelet-derived growth factor receptor alpha (Homo sapiens, UniProt P16234); assay: Inhibition of PDGFRA (unknown origin)
[11] = target: RAF proto-oncogene serine/threonine-protein kinase (Homo sapiens, UniProt P04049, Y340D); assay: Inhibition of RAF1 Y340D (unknown origin)
[12] = target: T4, Proto-oncogene tyrosine-protein kinase ROS (Homo sapiens, UniProt P08922); assay: Inhibition of ROS1 (unknown origin)
[13] = target: Serine/threonine-protein kinase Sgk1 (Homo sapiens, UniProt O00141); assay: Inhibition of SGK (unknown origin)
[14] = target: G protein-coupled receptor kinase 3 (Homo sapiens, UniProt P35626); assay: Inhibition of ADRBK2 (unknown origin)
[15] = target: Calcium/calmodulin-dependent protein kinase type IV (Homo sapiens, UniProt Q16566); assay: Inhibition of CAMK4 (unknown origin)
[16] = target: Tyrosine-protein kinase CSK (Homo sapiens, UniProt P41240); assay: Inhibition of CSK (unknown origin)
[17] = target: Dual specificity tyrosine-phosphorylation-regulated kinase 1A (Homo sapiens, UniProt Q13627); assay: Inhibition of DYRK1A (unknown origin)
[18] = target: Tyrosine-protein kinase Fer (Homo sapiens, UniProt P16591); assay: Inhibition of FER (unknown origin)
[19] = target: Fibroblast growth factor receptor 1 (Homo sapiens, UniProt P11362); assay: Inhibition of FGFR1 (unknown origin)
[20] = target: Fibroblast growth factor receptor 3 (Homo sapiens, UniProt P22607); assay: Inhibition of FGFR3 (unknown origin)
[21] = target: Glycogen synthase kinase-3 alpha (Homo sapiens, UniProt P49840); assay: Inhibition of GSK3alpha (unknown origin)
[22] = target: Leukocyte tyrosine kinase receptor (Homo sapiens, UniProt P29376); assay: Inhibition of LTK (unknown origin)
[23] = target: MAP kinase-activated protein kinase 5 (Homo sapiens, UniProt Q8IW41); assay: Inhibition of MAPKAPK5 (unknown origin)
[24] = target: Phosphorylase b kinase gamma catalytic chain, liver/testis isoform (Homo sapiens, UniProt P15735); assay: Inhibition of PHKG2 (unknown origin)
[25] = target: Protein kinase C beta type (Homo sapiens, UniProt P05771); assay: Inhibition of PRKCB1 (unknown origin)
SRSF protein kinase 1 = SRSF protein kinase 1 (Homo sapiens, UniProt Q96SB4); assay: Inhibition of SRPK1 (unknown origin)
CMK = assay: Antiproliferative activity against human CMK cells harboring JAK3A572V mutant measured after 72 hrs by Alamar blue staining based analysis; assay type: functional, cell-based
Outline: (§1)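 Cells were exposed for 72 h at 37 °C under 5% CO2 to compound made up as DMSO stock and diluted in culture medium. Proliferation was then read by Alamar Blue.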

K562 = assay: Antiproliferative activity against human K562 cells measured after 72 hrs by Alamar blue staining based analysis; assay type: functional, cell-based; conditions: K562, 72 h; outline: as §1
[26] = target: Mitogen-activated protein kinase 8 (Homo sapiens) (UniProt P45983); conditions: dose 100.0 nM
Aurora kinase B = Aurora kinase B (Homo sapiens, UniProt Q96GD4); conditions: dose 100.0 nM
[27] = target: Serine/threonine-protein kinase B-raf (Homo sapiens, UniProt P15056); conditions: dose 100.0 nM
[28] = target: Cyclin-dependent kinase 1/cyclin B1 (Homo sapiens) (UniProt P06493+P14635); conditions: dose 100.0 nM
[29] = target: Tyrosine-protein kinase Fgr (Homo sapiens) (UniProt P09769); conditions: dose 100.0 nM
[30] = target: T1, G protein-coupled receptor kinase 4; conditions: dose 100.0 nM
[31] = target: Homeodomain-interacting protein kinase 1 (Homo sapiens, UniProt Q86Z02); conditions: dose 100.0 nM
[32] = target: Mitogen-activated protein kinase 10 (Homo sapiens) (UniProt P53779); conditions: dose 100.0 nM
[33] = target: Mitogen-activated protein kinase 9 (Homo sapiens) (UniProt P45984); conditions: dose 100.0 nM
[34] = target: Misshapen-like kinase 1 (Homo sapiens) (UniProt Q8N4C8); conditions: dose 100.0 nM
[35] = target: Muscle, skeletal receptor tyrosine-protein kinase (Homo sapiens) (UniProt O15146); conditions: dose 100.0 nM
[36] = target: T2, Myosin light chain kinase 2, skeletal/cardiac muscle; conditions: dose 100.0 nM
[37] = target: T3, Serine/threonine-protein kinase PAK 4; conditions: dose 100.0 nM
[38] = target: Serine/threonine-protein kinase PLK3 (Homo sapiens, UniProt Q9H4B4); conditions: dose 100.0 nM
[39] = test system: RAF proto-oncogene serine/threonine-protein kinase (Homo sapiens), P04049 [Y340D]; conditions: dose 100.0 nM
[40] = target: T4, Proto-oncogene tyrosine-protein kinase ROS; conditions: dose 100.0 nM
[41] = target: Testis-specific serine/threonine-protein kinase 1 (Homo sapiens) (UniProt Q9BXA7); conditions: dose 100.0 nM
Sequence of Testis-specific serine/threonine-protein kinase 1 (Homo sapiens) (Q9BXA7 whole entry): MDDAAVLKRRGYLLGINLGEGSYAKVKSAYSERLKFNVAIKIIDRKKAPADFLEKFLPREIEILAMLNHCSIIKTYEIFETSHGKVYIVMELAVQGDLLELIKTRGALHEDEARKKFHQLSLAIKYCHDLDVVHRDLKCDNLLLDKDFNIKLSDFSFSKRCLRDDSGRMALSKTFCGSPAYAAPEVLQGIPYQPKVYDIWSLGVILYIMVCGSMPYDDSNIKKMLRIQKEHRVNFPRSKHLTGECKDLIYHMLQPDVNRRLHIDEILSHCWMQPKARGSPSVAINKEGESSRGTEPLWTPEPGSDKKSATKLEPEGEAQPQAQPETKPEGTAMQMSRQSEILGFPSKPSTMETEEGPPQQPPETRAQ

T4 sequence (P08922 whole entry): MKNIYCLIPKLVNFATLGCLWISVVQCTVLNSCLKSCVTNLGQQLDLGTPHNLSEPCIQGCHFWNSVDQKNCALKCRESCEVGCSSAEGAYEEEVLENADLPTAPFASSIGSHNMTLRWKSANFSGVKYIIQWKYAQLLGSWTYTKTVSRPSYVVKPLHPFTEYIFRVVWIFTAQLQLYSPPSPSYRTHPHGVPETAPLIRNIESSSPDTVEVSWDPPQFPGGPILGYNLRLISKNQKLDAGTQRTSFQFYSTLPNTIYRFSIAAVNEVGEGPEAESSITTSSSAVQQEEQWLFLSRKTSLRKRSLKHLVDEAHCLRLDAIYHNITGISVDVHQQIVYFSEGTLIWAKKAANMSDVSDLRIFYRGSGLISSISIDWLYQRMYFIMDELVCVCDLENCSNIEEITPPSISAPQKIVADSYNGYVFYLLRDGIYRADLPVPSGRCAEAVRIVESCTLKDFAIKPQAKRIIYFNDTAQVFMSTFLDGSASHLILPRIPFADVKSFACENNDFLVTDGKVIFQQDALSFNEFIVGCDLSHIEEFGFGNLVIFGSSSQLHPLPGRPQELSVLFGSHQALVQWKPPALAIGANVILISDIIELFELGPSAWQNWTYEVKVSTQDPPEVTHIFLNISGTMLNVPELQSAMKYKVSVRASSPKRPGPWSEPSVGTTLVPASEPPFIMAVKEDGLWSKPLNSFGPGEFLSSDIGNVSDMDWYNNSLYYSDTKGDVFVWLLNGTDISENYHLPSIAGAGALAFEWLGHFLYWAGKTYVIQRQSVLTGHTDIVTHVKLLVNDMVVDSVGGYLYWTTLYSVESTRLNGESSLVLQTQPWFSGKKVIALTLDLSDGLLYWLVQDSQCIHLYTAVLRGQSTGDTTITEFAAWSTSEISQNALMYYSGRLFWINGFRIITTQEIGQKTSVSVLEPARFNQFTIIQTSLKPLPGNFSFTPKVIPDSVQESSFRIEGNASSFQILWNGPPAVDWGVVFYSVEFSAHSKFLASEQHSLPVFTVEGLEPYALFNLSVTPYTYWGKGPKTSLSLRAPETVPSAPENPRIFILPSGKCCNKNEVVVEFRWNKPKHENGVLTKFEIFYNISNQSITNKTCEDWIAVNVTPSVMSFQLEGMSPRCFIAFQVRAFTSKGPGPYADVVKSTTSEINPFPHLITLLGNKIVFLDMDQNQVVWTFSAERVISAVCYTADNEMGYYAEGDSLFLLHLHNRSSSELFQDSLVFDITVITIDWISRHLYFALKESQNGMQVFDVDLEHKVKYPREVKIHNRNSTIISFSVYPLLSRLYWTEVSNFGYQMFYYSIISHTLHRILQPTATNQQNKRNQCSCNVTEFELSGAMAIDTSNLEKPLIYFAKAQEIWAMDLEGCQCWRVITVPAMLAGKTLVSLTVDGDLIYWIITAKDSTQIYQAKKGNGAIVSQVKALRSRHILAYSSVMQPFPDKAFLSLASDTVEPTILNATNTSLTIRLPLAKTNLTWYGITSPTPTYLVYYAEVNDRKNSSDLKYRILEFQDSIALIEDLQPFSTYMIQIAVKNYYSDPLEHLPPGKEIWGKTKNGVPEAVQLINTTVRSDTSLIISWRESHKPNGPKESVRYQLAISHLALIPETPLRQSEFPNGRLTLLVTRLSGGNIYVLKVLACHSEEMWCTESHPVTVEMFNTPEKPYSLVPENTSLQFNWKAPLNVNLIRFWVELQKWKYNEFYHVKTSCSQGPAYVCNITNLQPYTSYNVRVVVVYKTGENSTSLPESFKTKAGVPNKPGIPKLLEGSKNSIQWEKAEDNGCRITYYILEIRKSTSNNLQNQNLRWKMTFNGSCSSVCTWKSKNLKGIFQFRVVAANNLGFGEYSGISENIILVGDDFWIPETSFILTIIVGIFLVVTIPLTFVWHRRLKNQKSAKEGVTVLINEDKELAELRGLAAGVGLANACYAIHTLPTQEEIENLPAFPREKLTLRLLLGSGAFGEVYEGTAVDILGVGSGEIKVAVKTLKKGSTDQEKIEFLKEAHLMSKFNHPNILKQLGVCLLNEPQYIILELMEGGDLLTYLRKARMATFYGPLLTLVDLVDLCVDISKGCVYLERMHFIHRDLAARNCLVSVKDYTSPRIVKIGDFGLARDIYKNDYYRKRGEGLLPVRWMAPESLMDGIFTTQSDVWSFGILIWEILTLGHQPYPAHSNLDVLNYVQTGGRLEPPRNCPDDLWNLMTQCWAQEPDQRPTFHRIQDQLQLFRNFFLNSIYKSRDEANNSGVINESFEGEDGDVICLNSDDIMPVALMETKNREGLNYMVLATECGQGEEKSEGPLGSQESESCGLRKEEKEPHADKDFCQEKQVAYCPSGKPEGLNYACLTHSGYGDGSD
T2 sequence (Q9H1R3 whole entry): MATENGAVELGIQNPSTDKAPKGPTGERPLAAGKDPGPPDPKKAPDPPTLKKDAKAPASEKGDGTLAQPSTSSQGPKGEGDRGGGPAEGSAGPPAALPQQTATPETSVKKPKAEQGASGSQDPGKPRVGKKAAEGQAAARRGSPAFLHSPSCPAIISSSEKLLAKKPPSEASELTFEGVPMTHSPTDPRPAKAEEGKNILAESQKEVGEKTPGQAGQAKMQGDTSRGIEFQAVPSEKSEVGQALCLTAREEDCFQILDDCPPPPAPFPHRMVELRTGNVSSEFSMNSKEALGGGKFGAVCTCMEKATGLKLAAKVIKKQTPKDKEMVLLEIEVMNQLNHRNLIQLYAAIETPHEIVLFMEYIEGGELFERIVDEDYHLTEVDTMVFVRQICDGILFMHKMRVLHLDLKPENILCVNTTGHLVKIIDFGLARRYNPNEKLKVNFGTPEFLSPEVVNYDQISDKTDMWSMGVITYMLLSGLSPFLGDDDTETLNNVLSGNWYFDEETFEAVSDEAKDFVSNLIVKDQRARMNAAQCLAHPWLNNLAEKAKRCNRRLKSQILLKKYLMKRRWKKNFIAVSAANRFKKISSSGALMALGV
Sequence of MAP kinase-activated protein kinase 5 (Q8IW41 whole entry, canonical isoform): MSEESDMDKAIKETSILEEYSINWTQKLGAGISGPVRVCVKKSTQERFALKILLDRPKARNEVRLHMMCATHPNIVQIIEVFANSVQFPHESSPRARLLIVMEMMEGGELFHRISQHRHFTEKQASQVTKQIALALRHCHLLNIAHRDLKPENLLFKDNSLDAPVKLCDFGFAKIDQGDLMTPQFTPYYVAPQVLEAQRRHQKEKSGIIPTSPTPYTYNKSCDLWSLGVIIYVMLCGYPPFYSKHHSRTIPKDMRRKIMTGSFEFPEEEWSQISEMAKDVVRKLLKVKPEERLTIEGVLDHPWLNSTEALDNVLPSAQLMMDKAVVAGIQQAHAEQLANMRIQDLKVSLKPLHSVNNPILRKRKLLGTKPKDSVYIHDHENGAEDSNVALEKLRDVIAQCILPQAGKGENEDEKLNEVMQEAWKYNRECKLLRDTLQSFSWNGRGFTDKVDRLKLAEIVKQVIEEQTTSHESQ
Sequence of Activin receptor type-1B (P36896 whole entry): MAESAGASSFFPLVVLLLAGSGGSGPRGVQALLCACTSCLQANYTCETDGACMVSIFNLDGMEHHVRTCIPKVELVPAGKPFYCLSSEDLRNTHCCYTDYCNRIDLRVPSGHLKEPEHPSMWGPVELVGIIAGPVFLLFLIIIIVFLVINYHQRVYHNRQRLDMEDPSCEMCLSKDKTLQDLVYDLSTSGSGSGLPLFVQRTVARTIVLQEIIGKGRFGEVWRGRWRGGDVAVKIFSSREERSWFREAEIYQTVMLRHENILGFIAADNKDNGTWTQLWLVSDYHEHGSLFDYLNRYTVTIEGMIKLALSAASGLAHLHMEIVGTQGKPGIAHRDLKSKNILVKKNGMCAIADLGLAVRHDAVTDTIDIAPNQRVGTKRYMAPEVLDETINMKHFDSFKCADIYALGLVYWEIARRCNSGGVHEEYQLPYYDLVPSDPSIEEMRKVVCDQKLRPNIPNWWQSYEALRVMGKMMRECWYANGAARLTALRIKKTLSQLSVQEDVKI
Sequence of High affinity nerve growth factor receptor (P04629 whole entry): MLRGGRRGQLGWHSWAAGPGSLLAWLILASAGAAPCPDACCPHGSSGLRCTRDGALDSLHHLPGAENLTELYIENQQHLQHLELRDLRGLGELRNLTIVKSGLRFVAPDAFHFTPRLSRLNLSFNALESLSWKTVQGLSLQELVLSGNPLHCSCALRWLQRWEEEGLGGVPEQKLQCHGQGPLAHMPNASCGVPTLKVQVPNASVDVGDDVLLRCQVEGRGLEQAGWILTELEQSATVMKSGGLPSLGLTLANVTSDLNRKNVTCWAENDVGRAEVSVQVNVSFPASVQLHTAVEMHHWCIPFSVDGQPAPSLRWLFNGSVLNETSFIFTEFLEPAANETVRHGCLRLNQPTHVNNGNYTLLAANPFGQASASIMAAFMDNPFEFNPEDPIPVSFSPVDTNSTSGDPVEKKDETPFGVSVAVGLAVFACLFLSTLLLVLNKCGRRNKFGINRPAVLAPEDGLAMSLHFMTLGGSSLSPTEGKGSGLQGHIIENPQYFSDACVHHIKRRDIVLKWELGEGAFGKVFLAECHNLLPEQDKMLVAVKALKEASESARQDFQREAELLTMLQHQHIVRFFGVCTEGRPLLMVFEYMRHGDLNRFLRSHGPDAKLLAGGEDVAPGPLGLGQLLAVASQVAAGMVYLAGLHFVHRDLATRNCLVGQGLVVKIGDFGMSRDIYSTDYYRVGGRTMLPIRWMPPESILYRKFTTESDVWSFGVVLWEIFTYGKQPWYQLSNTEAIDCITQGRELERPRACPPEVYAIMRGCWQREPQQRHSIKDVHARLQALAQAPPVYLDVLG

For `N#CCNC(=O)c1ccc(-c2ccnc(Nc3ccc(N4CCOCC4)cc3)n2)cc1` [MOMELOTINIB], the IC50 [1] was under 100 nM, the IC50 (Activin receptor type-1B) was under 1000 nM and the IC50 [2] was under 1000 nM. For the same molecule, the IC50 (Ephrin type-B receptor 1) was under 1000 nM, the IC50 [3] was under 1000 nM and the IC50 [4] was under 1000 nM. It also gave an IC50 [5] of under 1000 nM, an IC50 [6] of under 1000 nM and an IC50 [7] of under 1000 nM. For the same molecule, the IC50 [8] was under 1000 nM, the IC50 [9] was under 1000 nM and the IC50 [10] was under 1000 nM. It also gave an IC50 [11] of under 1000 nM, an IC50 [12] of under 1000 nM and an IC50 [13] of under 1000 nM. The IC50 [14] was over 1000 nM, the IC50 [15] was over 1000 nM and the IC50 [16] was over 1000 nM. For the same molecule, the IC50 [17] was over 1000 nM, the IC50 [18] was over 1000 nM and the IC50 [19] was over 1000 nM. It also gave an IC50 [20] of over 1000 nM, an IC50 [21] of over 1000 nM and an IC50 [22] of over 1000 nM. It also gave an IC50 [23] of over 1000 nM, an IC50 [24] of over 1000 nM and an IC50 [25] of over 1000 nM. For the same molecule, the IC50 (SRSF protein kinase 1) was over 1000 nM, the IC50 (CMK) was 700 nM and the IC50 (K562) was 58000 nM. It also gave an inhibition [26] of over 50%, an inhibition (Aurora kinase B) of under 50% and an inhibition [27] of under 50%. The inhibition [28] was under 50%, the inhibition [29] was under 50% and the inhibition [30] was under 50%. It also gave an inhibition [31] of under 50%, an inhibition [32] of under 50% and an inhibition [33] of under 50%. The inhibition [34] was under 50%, the inhibition [35] was under 50% and the inhibition [36] was under 50%. It also gave an inhibition [37] of under 50%, an inhibition [38] of under 50% and an inhibition [39] of under 50%. It also gave an inhibition [40] of under 50% and an inhibition [41] of under 50%.
